Laboratory results as given in ChEMBL document CHEMBL1949546, “Pyrazoloquinolines as PDE10A inhibitors: discovery of a tool compound” (Bioorg Med Chem Lett, 2012).

Tests used:
[1] = AUC (0 to 6 hrs) in rat at 10 mg/kg, po; assay type: ADME, organism-based; set-up: time < 6 hr, dose 10 mg/kg, route oral; details: plasma
[2] = Clearance in rat hepatocytes assessed per million cells; assay type: ADME, cell-based, Hepatocyte; details: read-out: CLH
[3] = Clearance in human hepatocytes assessed per million cells; assay type: ADME, cell-based, Hepatocyte; details: read-out: CLH
[4] = Clearance in monkey hepatocytes assessed per million cells; assay type: ADME, cell-based, Macaca mulatta, Hepatocyte; details: rhesus monkey, read-out: CLH
[5] = Ratio of drug level in brain to plasma of rat after 6 hrs; assay type: ADME; details: read-out: BPR
Procedure, shortened: (§1)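 Animals were sacrificed at 6 h for ex vivo measurement of plasma concentration (nM) and brain level (ng/g), from which the brain to plasma ratio was derived.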

[6] = Drug uptake in rat brain after 6 hrs; assay type: ADME, tissue-based; details: read-out: Drug uptake; procedure, shortened: as §1
[7] = Plasma concentration in rat after 6 hrs; assay type: ADME; procedure, shortened: as §1
[8] = Clearance in dog hepatocytes assessed per million cells; assay type: ADME, cell-based, Canis lupus familiaris, Hepatocyte; details: read-out: CLH
[9] = Half life in monkey at 3 mg/kg, po; assay type: ADME, organism-based, Macaca mulatta; set-up: dose 3 mg/kg, route oral; details: rhesus monkey, in vivo
[10] = AUC (0 to 6 hrs) in monkey at 3 mg/kg, po; assay type: ADME, organism-based, Macaca mulatta; set-up: time < 6 hr, dose 3 mg/kg, route oral; details: rhesus monkey, plasma

Compound: COc1cc(C)c2nc3[nH]nc(C)c3c(CN3CCCOCC3)c2c1
- AUC(0-t) at 6 h [1]: 3.76 µM·h
- hepatocyte CLint [2]: < 1 µL/min/1e6 cells
- hepatocyte CLint [3]: 8 µL/min/1e6 cells

Compound: COc1cc(C)c2nc3[nH]nc(C)c3c(C(=O)c3ccncc3)c2c1
- hepatocyte CLint [4]: 66 µL/min/1e6 cells

Compound: COc1cc(C)c2nc3[nH]nc(C)c3c(C(O)c3cccnc3)c2c1 (racemic)
- hepatocyte CLint [4]: 67 µL/min/1e6 cells

Compound: COc1cc(C)c2nc3[nH]nc(C)c3c(C(O)c3ccnc(F)c3)c2c1 (racemic)
- hepatocyte CLint [4]: 66 µL/min/1e6 cells

Compound: COc1cc(C)c2nc3[nH]nc(C)c3c(C(O)c3ncco3)c2c1 (racemic)
- hepatocyte CLint [4]: 63 µL/min/1e6 cells

Compound: COc1cc(C)c2nc3[nH]nc(C)c3c(C(O)c3cncn3C)c2c1 (racemic)
- hepatocyte CLint [4]: 22 µL/min/1e6 cells

Compound: COc1ccc(C(O)c2c3cc(OC)cc(C)c3nc3[nH]nc(C)c23)cc1 (racemic)
- hepatocyte CLint [4]: 60 µL/min/1e6 cells

Compound: COc1cc(C)c2nc3[nH]nc(C)c3c(C(O)c3ccc(F)cc3)c2c1 (racemic)
- hepatocyte CLint [4]: 63 µL/min/1e6 cells

Compound: COc1cc(C)c2nc3[nH]nc(C)c3c(C(C#N)c3ccccc3)c2c1 (racemic)
- hepatocyte CLint [4]: 64 µL/min/1e6 cells

Compound: COc1cc(C)c2nc3[nH]nc(C)c3c(C(C)(O)c3ccncc3)c2c1 (racemic)
- hepatocyte CLint [4]: 66 µL/min/1e6 cells

Compound: Cc1cc(Cl)cc2c(C(O)c3ccncc3)c3c(C)n[nH]c3nc12 (racemic)
- hepatocyte CLint [4]: 25 µL/min/1e6 cells

Compound: Cc1cc(Cl)cc2c(C(O)c3cccnc3)c3c(C)n[nH]c3nc12 (racemic)
- Kp at 6 h [5]: 1.5
- AUC(0-t) at 6 h [1]: 11 µM·h
- concentration at 6 h [6]: 115 ng/g
- hepatocyte CLint [2]: 26 µL/min/1e6 cells
- hepatocyte CLint [3]: 5 µL/min/1e6 cells
- hepatocyte CLint [4]: 46 µL/min/1e6 cells
- concentration at 6 h [7]: 810 nM

Compound: Cc1cc(Cl)cc2c(C(O)c3ccnc(F)c3)c3c(C)n[nH]c3nc12 (racemic)
- hepatocyte CLint [4]: 37 µL/min/1e6 cells

Compound: Cc1ncc(C(O)c2c3cc(Cl)cc(C)c3nc3[nH]nc(C)c23)cn1 (racemic)
- hepatocyte CLint [8]: 7 µL/min/1e6 cells
- half-life [9]: 7.1 h
- Kp at 6 h [5]: < 0.18
- AUC(0-t) at 6 h [1]: 4.29 µM·h
- concentration at 6 h [6]: < 14 ng/g
- hepatocyte CLint [2]: 11 µL/min/1e6 cells
- hepatocyte CLint [3]: 2 µL/min/1e6 cells
- hepatocyte CLint [4]: 8 µL/min/1e6 cells
- AUC(0-t) at 6 h [10]: 11.5 µM·h
- concentration at 6 h [7]: 220 nM

Compound: COc1cc(C)c2nc3[nH]nc(C)c3c(C(O)c3ccncc3)c2c1 (single isomer, unassigned; (+))
- hepatocyte CLint [4]: 66 µL/min/1e6 cells

Compound: COc1cc(C)c2nc3[nH]nc(C)c3c(C(F)c3ccncc3)c2c1 (single isomer, unassigned; (-))
- hepatocyte CLint [4]: 62 µL/min/1e6 cells
